Results gathered from unrelated publications.
Lines come from different studies, so protocols differ.
Target: Voltage-gated inwardly rectifying potassium channel KCNH2 (KCNH2, Homo sapiens, UniProt Q12809)

| Compound | test | test system | conditions | IC50 [µM] |
| --- | --- | --- | --- | --- |
| NC/C(=C\F)COc1cccc(Cn2c(=S)[nH]c(=O)c3[nH]cnc32)c1 | ion current, inhibitor |  |  | > 100 |
| CC(C)(C)c1sc2ncnc(Oc3c(F)cccc3OC(F)(F)F)c2c1-c1ccc(Cl)cc1 | ion current, inhibitor, patch clamp |  |  | ~28 |
| CCOC(=O)C1=C(CN2CCC[C@@H]2C(=O)Nc2ccc(B(O)O)cc2)NC(c2nccs2)=N[C@H]1c1ccc(F)cc1Br | ion current, inhibitor, patch clamp | HEK293 | pH 7.4 | 6.54 |
| FC(F)(F)CN1CC(n2cc(Oc3ccn4nc(Cl)cc4n3)cn2)C1 | ion current, inhibitor, patch clamp |  |  | > 30 |
| Cc1ccc2c(c1)C(=O)[C@]1(O)CCN(c3ccc4nc(C)ccc4c3)C1=N2 | ion current, inhibitor |  |  | 5.4 |
| Cc1ccc(OCC(=O)N[C@@H](Cc2c[nH]c3ccccc23)C(=O)OC(C)C)cc1 | ion current, inhibitor, patch clamp | HEK293 |  | > 50 |
| C=CCn1c(=O)c2cnc(Nc3ccc(N4CCN(C)CC4)cc3)nc2n1-c1ccc2c(n1)[C@@](O)(CC)CC2 | ion current, inhibitor |  |  | > 30 |
| N=C(CC(O)c1cc2c(F)cc(F)cc2c2cc(C(F)(F)F)ccc12)Nc1ccc(Br)cc1 (centres unmarked) | ligand displacement, FP |  |  | 1.95 |
